An excerpt weighted towards active compounds, which were near 2.6% of everything screened.
SENP8 block-1 = human SENP8 protease inhibitors, primary screen, biochemical, fluorescence, Nedd8 protein substrate, uHTS; Sentrin-specific protease 8 (Homo sapiens), Q96LD8; inhibition, % at 20 µM; 360,000 compounds, 0.64% hits; recombinant SENP8; in the data active means inhibition mostly above about 40%, no sharp cut-off; inactive means mostly below about 27%
SENP6 inh = SENP6 protease inhibitors, primary screen, biochemical, luminescence, uHTS; Sentrin-specific protease 6 (Homo sapiens), Q9GZR1; Recombinant SENP6 catalytic domain, aminoluciferin luminescence; inhibition, % at 10 µM; 330,000 compounds, 1.8% hits; AID 2599, 2010;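 active means inhibition above about 50% at the single tested dose, limit read from the data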
SENP7 inh = SENP7 protease inhibitors, primary screen, biochemical, luminescence, uHTS; recombinant SENP7, Z-RLRGG-aminoluciferin luminescence, 40 min; Sentrin-specific protease 7 (Homo sapiens), Q9BQF6; inhibition, % at 5 µM; 330,000 compounds, 1.5% hits; AID 434973, 2010;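 active means inhibition above about 50% at the single test dose, limit read from the data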
Target sequence (Q9BQF6 706-1050 limits assumed): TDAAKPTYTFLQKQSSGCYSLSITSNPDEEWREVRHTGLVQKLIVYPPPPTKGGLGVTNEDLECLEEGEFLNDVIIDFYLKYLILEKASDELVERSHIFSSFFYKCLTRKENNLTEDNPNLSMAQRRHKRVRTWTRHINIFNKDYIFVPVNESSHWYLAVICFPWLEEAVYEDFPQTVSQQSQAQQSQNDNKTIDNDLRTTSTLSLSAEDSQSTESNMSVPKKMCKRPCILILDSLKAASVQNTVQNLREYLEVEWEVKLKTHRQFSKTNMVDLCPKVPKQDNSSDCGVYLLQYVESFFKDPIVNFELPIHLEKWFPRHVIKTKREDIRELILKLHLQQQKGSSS
Platelet DG rel = inhibitors of platelet dense granule secretion, primary screen, cell-based, MLPCN, human platelets; 300,000 compounds, 0.22% hits; human platelet-rich plasma, SFLLRN dense granule ATP release, luminescence; AID 1663, 2009; inhibition, %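 (compounds screened at 7.5 µM in platelet-rich plasma)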;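 active means mean replicate score, as percent of positive control, at or above 50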
SENP8 block-2 = SENP8 protease inhibitors, primary screen, biochemical, luminescence; purified SENP8, Z-RLRGG-aminoluciferin cleavage; inhibition, % at 10 µM; 330,000 compounds, 1.2% hits; AID 2540, 2010; in the data active means inhibition above about 50%
SENP1 inh = human SENP1 catalytic domain inhibitors, primary screen, biochemical, FRET, uHTS | 360,000 compounds, 0.21% hits | recombinant SENP1 catalytic domain, CyPet-SUMO1-YPet FRET cleavage | inhibition, % at 10 µM;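 active means inhibition at least 30% at 10 µM, raw YFP signal under a set limit, fluorescence ratio 0.5 to 1.5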
Target sequence (Q9P0U3 419-644 limits assumed): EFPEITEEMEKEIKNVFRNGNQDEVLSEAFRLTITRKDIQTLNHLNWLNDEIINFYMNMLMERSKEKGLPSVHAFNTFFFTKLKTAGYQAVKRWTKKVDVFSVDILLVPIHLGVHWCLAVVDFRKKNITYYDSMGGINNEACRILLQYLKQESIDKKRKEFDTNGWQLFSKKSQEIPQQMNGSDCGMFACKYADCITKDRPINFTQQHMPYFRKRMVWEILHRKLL
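system = hSENP1 catalytic domain, recombinant | reagent = SFCypet-SUMO1-SFYpet substrate at 25 nM | doses = one dose per compound, 10 µM, 0.5% DMSO | incubation = enzyme reaction for 50 min at room temperature, dark | measured by = FRET, CFP and YFP emission | controls = no-enzyme low, enzyme-DMSO high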
SENP1 conf = human SENP1 catalytic domain inhibitors, confirmation, biochemical, FRET endpoint, single concentration. shares compounds with SENP1 inh. recombinant SENP1, CyPet-SUMO1-YPet FRET cleavage. inhibition, % at 10 µM. 520 compounds, 34% hits. AID 651678, 2012; in the data active means inhibition mostly above about 35%, no sharp cut-off; inactive means mostly below about 32%
SENP1 kin conf = human SENP1 catalytic domain inhibitors, confirmation, biochemical, kinetic FRET, single concentration. shares compounds with SENP1 inh. recombinant SENP1, CyPet-SUMO1-YPet FRET kinetic cleavage. inhibition, % at 10 µM. 520 compounds, 26% hits; in the data active means inhibition mostly above about 32%, no sharp cut-off; inactive means mostly below about 29%
Each line names hits and unclear results; the compound was inactive in the other large screens (follow-up assays come after a bar, where shown).

O=C(CN1CCSC1=NCc1ccccc1)c1ccc(Cl)c(Cl)c1	SENP1 inh 40 | SENP1 conf inactive | SENP1 kin conf inactive
CC1CC(C)CN(C(=O)C(C)N2CCN(S(=O)(=O)c3ccc(Br)s3)CC2)C1 (centres undefined)	none (no result: Platelet DG rel)
O=C(COc1ccc(Br)cc1)NCCNC(=O)c1ccccn1	none
COc1ccc(-c2ccc3c(c2)S(=O)(=O)c2cccc(C(=O)NCCOc4ccccc4)c2C3=O)cc1OC	SENP1 inh 59 (no result: Platelet DG rel) | SENP1 conf 68 | SENP1 kin conf 49
COc1ccc2c(c1)c1nc3ccccc3nc1n2Cc1ccc(OC(C)C)c(OC)c1	SENP1 inh 35 | SENP1 conf 47 | SENP1 kin conf 34
C[C@@H](NC(=O)/C(C#N)=C/c1ccc(O)c(O)c1)c1ccccc1	none (no result: Platelet DG rel)
Cc1ccc([C@H]2C[C@H](O)[C@@H](n3cc(-c4ccc(F)cc4)nn3)CN2CC2CCCCC2)cc1	none (no result: SENP6 inh, SENP7 inh, Platelet DG rel, SENP8 block-2)
CN(Cc1ccccc1)C(=O)c1[nH]cnc1C(=O)NCC(=O)OCc1ccccc1	none
COc1ccccc1Cc1c(-c2cccc(Cl)c2)nc2ccc(Br)cn12	SENP1 inh 37 (no result: SENP6 inh, SENP7 inh, Platelet DG rel, SENP8 block-2) | SENP1 conf inactive | SENP1 kin conf inactive
COc1ccc2c(c1)c1nc3ccccc3nc1n2CCn1c(=O)oc2ccccc21	SENP1 inh 54 | SENP1 conf 131 | SENP1 kin conf 83
O=C(O)C(Cc1ccccc1)N1C(=O)/C(=C/C=C/c2ccco2)SC1=S (centres undefined)	none (no result: SENP6 inh, SENP7 inh, SENP8 block-2)
O=C1C2C(c3ccccc3)C=CC(c3ccccc3)C2C(=O)N1c1ccccn1 (centres undefined)	SENP1 inh 41 | SENP1 conf 54 | SENP1 kin conf 46
COc1cc(/C=C2\SC(=S)N(N3CCOCC3)C2=O)ccc1O	SENP1 inh 53 | SENP1 conf inactive | SENP1 kin conf inactive
COc1ccc(-c2cc(C(=O)Nc3ccc(C)c(C)c3)no2)cc1	none
N/C(=N\OC(=O)c1cccc2ccccc12)c1cccc([N+](=O)[O-])c1	none
Cc1c(-n2cc(C(=O)c3cc(Cl)ccc3O)cc(C#N)c2=O)c(=O)n(-c2ccccc2)n1C	SENP1 inh 61 | SENP1 conf 53 | SENP1 kin conf 40
CCOC(=O)c1ccc(NCn2c(=O)oc3ccccc32)cc1	SENP1 inh 54 | SENP1 conf inactive | SENP1 kin conf inactive
N#Cc1ccc(-c2nc3ccc(Br)cn3c2Cc2ccccc2C(F)(F)F)cc1	SENP1 inh 45 (no result: SENP6 inh, SENP7 inh, Platelet DG rel, SENP8 block-2) | SENP1 conf 44 | SENP1 kin conf 36
COc1cc(/C=C2\SC(=S)N(CCC(=O)NCCc3ccccc3)C2=O)cc(OC)c1OC	SENP1 inh 35 | SENP1 conf inactive | SENP1 kin conf inactive
O=[N+]([O-])c1ccc(Nc2ccccc2O)c([N+](=O)[O-])c1	SENP1 inh 50 (no result: SENP6 inh, SENP7 inh, Platelet DG rel, SENP8 block-2) | SENP1 conf inactive | SENP1 kin conf inactive
O=c1c2ccccc2cnn1-c1ccc(Cl)nn1	none
COc1cccc(-c2nc3nc(C)cc(C)n3c2Nc2c(C)cccc2C)c1	SENP1 inh 64 (no result: SENP6 inh, SENP7 inh, Platelet DG rel, SENP8 block-2) | SENP1 conf 36 | SENP1 kin conf inactive
O=C1CCC[C@@H]2C[C@@]3(C[C@@H]4CCN1[C@H]24)Nc1cc([N+](=O)[O-])ccc1NC3=NC1CCCCC1	SENP1 inh 70 (no result: SENP6 inh, SENP7 inh, Platelet DG rel, SENP8 block-2) | SENP1 conf inactive | SENP1 kin conf inactive
CC1=C(C(=O)N2CCOCC2)CC(CC(=O)NC2CCCCC2)C(=O)N1Cc1ccccc1 (centres undefined)	none (no result: SENP6 inh, SENP7 inh, Platelet DG rel, SENP8 block-2)
C=CCn1c(N)c(C(=O)OC(C)(C)C)c2nc3ccccc3nc21	none
CCC(CC)C(C(=O)NCc1ccccc1)N1CCN(CCN2CCOCC2)CC1 (centres undefined)	none (no result: SENP6 inh, SENP7 inh, Platelet DG rel, SENP8 block-2)
CCOC(=O)c1sc(N=NC2=C(O)CC(C)(C)CC2=O)c(C(=O)OCC)c1C	Platelet DG rel 60, SENP1 inh 56 | SENP1 conf inactive | SENP1 kin conf inactive
Cc1nc(-c2ccc(F)cc2)c(CC(=O)N2CCN(S(=O)(=O)c3cccc([N+](=O)[O-])c3)CC2)s1	SENP1 inh 35 (no result: Platelet DG rel) | SENP1 conf inactive | SENP1 kin conf inactive
O=C(CSc1ccc(F)cc1)N1CCOCC1	none
CCN(CC(=O)Nc1ccc(NC(C)=O)cc1)C(=O)CSc1ncnc2sc(C)c(C)c12	SENP1 inh 41 | SENP1 conf 89 | SENP1 kin conf 68
O=C1Nc2ccccc2N(O)N1c1cc(-c2ccccc2Cl)no1	none
CCn1c(/C=C/c2cc(Br)ccc2O)nc2ccccc2c1=O	SENP1 inh 78 | SENP1 conf 36 | SENP1 kin conf inactive
